Data set [1] concerns Staphylococcus aureus. The data set can be described thus: Antimicrobial activity against CA-methicillin-resistant Staphylococcus aureus W48 ST217 incubated for 20 hrs by microdilution method. The following applies: W48 ST217, 20 h.
The subject of data set [2] is Staphylococcus aureus. The data set can be described thus: Antimicrobial activity against CA-methicillin-resistant Staphylococcus aureus W47 ST30 incubated for 20 hrs by microdilution method. It counts as functional. The following applies: W47 ST30, 20 h. The method in brief: (§1)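 MIC determined by microdilution following Clinical & Laboratory Standards Institute (CLSI) guidelines, read in µg/mL, against a panel of hospital- and community-acquired MRSA strains.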

Another data set has as its system Streptococcus agalactiae. The data set can be described thus: Antimicrobial activity against Streptococcus agalactiae ATCC 12386 incubated for 20 hrs by microdilution method. Type of data set: functional. The following applies: ATCC 12386, 20 h. The method in brief:
(§2)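 Broth microdilution MIC testing done following CLSI guidelines.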

A further data set concerns Pseudomonas aeruginosa. The data set can be described thus: Antimicrobial activity against Pseudomonas aeruginosa ATCC 27853 incubated for 20 hrs by microdilution method. Type of data set: functional. The following applies: ATCC 27853, 20 h. In short, it runs like this:
as §2

In the next data set the test system is Acinetobacter baumannii. The data set can be described thus: Antimicrobial activity against Acinetobacter baumannii ATCC 19606 incubated for 20 hrs by microdilution method. The following applies: ATCC 19606 = CIP 70.34 = JCM 6841, 20 h. Type of data set: functional. In short, it runs like this:
as §2

In data set [3] the test system is Staphylococcus aureus. The data set can be described thus: Antimicrobial activity against Staphylococcus aureus HA W235 ST5 incubated for 20 hrs by microdilution method. It counts as functional. The following applies: HA W235 ST5, 20 h. The method in brief:
as §1

Another data set deals with Bacillus subtilis. Kind of data set: Inhibition of N-terminal LgBiT-fused Bacillus subtilis NusB expressed in Escherichia coli BL21(DE3)pLysS interaction with C- terminal SmBiT-fused Bacillus subtilis NusE expressed in Escherichia coli BL21(DE3)pLysS at 100 uM preincubated for 10 mins followed by NusE addition and measured after 10 mins by nano-glo luciferase assay relative to control. The method in brief:
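NusB and NusE were mixed 1:1 at 1 µM in PBS, with compound at 100 µM. The read-out was percent inhibition of the NusB-NusE interaction.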

Data set [4] has as its system Staphylococcus aureus. Kind of data set: microbe, parasite or virus in culture. The following applies: ATCC 25923, 20 h.
The nature of data set [5]: Antimicrobial activity against Staphylococcus saprophyticus ATCC 15305 incubated for 20 hrs by microdilution method. The conditions noted are these: ATCC 15305, 20 h. It counts as functional, Staphylococcus saprophyticus subsp. saprophyticus. In short, it runs like this: as §2
Data set [6] in a line: microbe, parasite or virus in culture. The conditions noted are these: Enterobacter cloacae, ATCC 13047, 20 h.
For data set [7], the system named is Staphylococcus aureus. Kind of data set: Antimicrobial activity against Staphylococcus aureus ST239 incubated for 20 hrs by microdilution method. The following applies: CN79, 20 h. It counts as functional. The method in brief:
as §1

Data set [8] deals with Staphylococcus aureus. Kind of data set: Antimicrobial activity against CA-methicillin-resistant Staphylococcus aureus W46 ST59 incubated for 20 hrs by microdilution method. The conditions noted are these: W46 ST59, 20 h.
Data set [9] can be described thus: Therapeutic index, ratio of CC50 for human HaCaT cells to 1/2 times MIC for Staphylococcus aureus ATCC 25923. Type of data set: toxicity. The following applies: read-out: TI.
In data set [10] the test system is Enterococcus casseliflavus. The data set can be described thus: Antimicrobial activity against Enterococcus casseliflavus ATCC 25788 incubated for 20 hrs by microdilution method. It counts as functional. The conditions noted are these: ATCC 25788, 20 h. The method in brief:
as §2

Data set [11] concerns Staphylococcus aureus. The data set can be described thus: Antimicrobial activity against Staphylococcus aureus ST22 11B086169 incubated for 20 hrs by microdilution method. The conditions noted are these: ST22 11B086169, 20 h. Type of data set: functional. In short, it runs like this:
as §1

For data set [12], the system named is Staphylococcus epidermidis. Kind of data set: Antimicrobial activity against Staphylococcus epidermidis ATCC 12228 incubated for 20 hrs by microdilution method. It counts as functional. The conditions noted are these: ATCC 12228, 20 h. In short, it runs like this:
as §2

In data set [13] the test system is Staphylococcus aureus. Kind of data set: microbe, parasite or virus in culture. The conditions noted are these: ATCC 29213, 20 h.
The test system of data set [14] is Staphylococcus aureus. The data set can be described thus: Antimicrobial activity against Staphylococcus aureus USA300/ST8 incubated for 20 hrs by microdilution method. The conditions noted are these: USA300 ST8, 20 h.
The subject of a further data set is Streptococcus pneumoniae. The data set can be described thus: Antimicrobial activity against Streptococcus pneumoniae ATCC 49619 incubated for 20 hrs by microdilution method. It counts as functional. The conditions noted are these: ATCC 49619, 20 h. The method in brief:
as §2

Data set [15] deals with Staphylococcus aureus. The data set can be described thus: Antimicrobial activity against CA-methicillin-resistant Staphylococcus aureus W4 ST338 incubated for 20 hrs by microdilution method. Type of data set: functional. The conditions noted are these: W4 ST338, 20 h. In short, it runs like this:
as §1

The subject of data set [16] is Staphylococcus aureus. The data set can be described thus: Antimicrobial activity against Staphylococcus aureus ATCC BAA43 incubated for 20 hrs by microdilution method. It counts as functional. The following applies: ATCC BAA43, 20 h. The method in brief: as §1
Data set [17] deals with Staphylococcus aureus. Kind of data set: Antimicrobial activity against CA-methicillin-resistant Staphylococcus aureus W45 ST59 incubated for 20 hrs by microdilution method. The conditions noted are these: W45 ST59, 20 h.
Data set [18] is described as follows: Cytotoxicity against human A549 cells assessed as reduction in cell viability after 48 to 72 hrs by MTT assay. Type of data set: cell-based.
Data set [19] can be described thus: Cytotoxicity against human HaCaT cells assessed as reduction in cell viability after 48 to 72 hrs by MTT assay. It counts as cell-based.
The nature of data set [20]: Therapeutic index, ratio of CC50 for human A549 cells to 1/2 times MIC for Staphylococcus aureus ATCC 25923. The following applies: read-out: TI. It counts as toxicity.
Data set [21] concerns Staphylococcus aureus. Kind of data set: Antimicrobial activity against Staphylococcus aureus ATCC BAA44 incubated for 20 hrs by microdilution method. The conditions noted are these: ATCC BAA44, 20 h. Type of data set: functional. In short, it runs like this: as §1
Data set [22] concerns Staphylococcus aureus. The data set can be described thus: Antimicrobial activity against Staphylococcus aureus HA W231 ST45 incubated for 20 hrs by microdilution method. Type of data set: functional. The conditions noted are these: HA W231 ST45, 20 h. In short, it runs like this: as §1
In another data set the test system is Streptococcus pyogenes. Kind of data set: Antimicrobial activity against Streptococcus pyogenes ATCC 19615 incubated for 20 hrs by microdilution method. It counts as functional. The conditions noted are these: ATCC 19615, 20 h. The method in brief:
as §2

For a further data set, the system named is Enterococcus faecium. Kind of data set: Antimicrobial activity against Enterococcus faecium ATCC 19433 incubated for 20 hrs by microdilution method. Type of data set: functional. The following applies: ATCC 19433, 20 h. The method in brief: as §2

Values after ≈ are worked out from the molar mass of the structure shown.

The values below come from ChEMBL document CHEMBL4364256, “Design, synthesis and biological evaluation of antimicrobial diarylimine and -amine compounds targeting the interaction between the bacterial NusB and NusE proteins” (Eur J Med Chem, 2019).

As for `C#Cc1cccc(NCc2cc([N+](=O)[O-])cc(Br)c2O)c1`, the MIC against Staphylococcus aureus [1] is 2 µg/mL (≈ 5.76 µM); against Staphylococcus aureus [2] it was 2 µg/mL (≈ 5.76 µM); against Streptococcus agalactiae it was 32 µg/mL (≈ 92.2 µM); in the data set on Pseudomonas aeruginosa, above 256 µg/mL; against Acinetobacter baumannii it was 256 µg/mL (≈ 737 µM); with Staphylococcus aureus [3] it was 2 µg/mL (≈ 5.76 µM). Also, the MIC with Staphylococcus aureus [4] is 2 µg/mL (≈ 5.76 µM); in data set [5] it was 16 µg/mL (≈ 46.1 µM); in data set [6], above 256 µg/mL; against Staphylococcus aureus [7], 4 µg/mL (≈ 11.5 µM); with Staphylococcus aureus [8], 4 µg/mL (≈ 11.5 µM); in data set [10], 64 µg/mL (≈ 184 µM). The MIC in the data set with Staphylococcus aureus [11] worked out at 4 µg/mL (≈ 11.5 µM); in data set [12], 4 µg/mL (≈ 11.5 µM); with Staphylococcus aureus [13], 2 µg/mL (≈ 5.76 µM); with Staphylococcus aureus [14], 4 µg/mL (≈ 11.5 µM); against Streptococcus pneumoniae, 32 µg/mL (≈ 92.2 µM); in the data set with Staphylococcus aureus [15], 2 µg/mL (≈ 5.76 µM). The MIC stood at 2 µg/mL (≈ 5.76 µM) against Staphylococcus aureus [16]; 2 µg/mL (≈ 5.76 µM) against Staphylococcus aureus [17]; 16 µg/mL (≈ 46.1 µM) with Staphylococcus aureus [21]; 2 µg/mL (≈ 5.76 µM) against Staphylococcus aureus [22]; 32 µg/mL (≈ 92.2 µM) against Streptococcus pyogenes; 64 µg/mL (≈ 184 µM) in the data set with Enterococcus faecium. Further, in the data set on Bacillus subtilis, the inhibition is 99.6%. For the same molecule, the selectivity ratio in data set [9] came to 25; in data set [20] it was 27. Further, the CC50 in data set [18] was 79.1 µM; in data set [19], 72.2 µM.

Turning to `O=C(O)c1cn(C2CC2)c2cc(N3CCNCC3)c(F)cc2c1=O` [CIPROFLOXACIN], the MIC against Staphylococcus aureus [1] was 4 µg/mL (≈ 12.1 µM); in the data set with Staphylococcus aureus [2], 0.5 µg/mL (≈ 1.51 µM); against Streptococcus agalactiae, 4 µg/mL (≈ 12.1 µM); in the data set with Acinetobacter baumannii, 2 µg/mL (≈ 6.04 µM); in the data set on Staphylococcus aureus [3] it was 4 µg/mL (≈ 12.1 µM); in the data set with Staphylococcus aureus [4] it was 0.5 to 1 µg/mL (≈ 1.51 to 3.02 µM). Further, the MIC in [5] was 0.5 µg/mL (≈ 1.51 µM); with Staphylococcus aureus [7], 4 µg/mL (≈ 12.1 µM); against Staphylococcus aureus [8], 0.25 µg/mL (≈ 0.754 µM); in data set [10] it was 4 µg/mL (≈ 12.1 µM); in the data set with Staphylococcus aureus [11] it was 4 µg/mL (≈ 12.1 µM); in data set [12], 0.0625 µg/mL (≈ 0.189 µM). Besides, the MIC is 0.5 to 1 µg/mL (≈ 1.51 to 3.02 µM) with Staphylococcus aureus [13]; 4 µg/mL (≈ 12.1 µM) in the data set with Staphylococcus aureus [14]; 0.5 µg/mL (≈ 1.51 µM) in the data set with Staphylococcus aureus [15]; 2 µg/mL (≈ 6.04 µM) in the data set on Staphylococcus aureus [16]; 0.25 µg/mL (≈ 0.754 µM) against Staphylococcus aureus [17]; 4 µg/mL (≈ 12.1 µM) against Staphylococcus aureus [21]. The results for the MIC in the data set with Staphylococcus aureus [22], in the data set with Streptococcus pyogenes and with Enterococcus faecium were 2 µg/mL (≈ 6.04 µM), 0.5 µg/mL (≈ 1.51 µM) and 4 µg/mL (≈ 12.1 µM), respectively.

Take `O=[N+]([O-])c1ccc(O)c(/C=N/c2cccc(Cl)c2)c1`: the MIC is above 256 µg/mL against Pseudomonas aeruginosa; 256 µg/mL (≈ 925 µM) with Acinetobacter baumannii; 2 µg/mL (≈ 7.23 µM) against Staphylococcus aureus [4]; above 256 µg/mL in data set [6]; 16 µg/mL (≈ 57.8 µM) in the data set on Staphylococcus aureus [13]; 64 µg/mL (≈ 231 µM) against Streptococcus pneumoniae. Moreover, in the data set on Enterococcus faecium, the MIC is above 256 µg/mL. In addition, the inhibition in the data set with Bacillus subtilis worked out at 66.5%. Further, the selectivity ratio worked out at 69 in [9] and 76 in data set [20]. For the same molecule, the CC50 came out at 274 µM in data set [18] and 250 µM in [19].

As for `C#Cc1cccc(NCc2cc(Cl)cc(Cl)c2O)c1`, the MIC was above 256 µg/mL in the data set with Pseudomonas aeruginosa; above 256 µg/mL against Acinetobacter baumannii; 2 µg/mL (≈ 6.85 µM) in the data set with Staphylococcus aureus [4]; above 256 µg/mL in data set [6]; 4 µg/mL (≈ 13.7 µM) against Staphylococcus aureus [13]; 256 µg/mL (≈ 876 µM) in the data set with Streptococcus pneumoniae. This molecule also showed an MIC against Enterococcus faecium of 32 µg/mL (≈ 110 µM). The inhibition with Bacillus subtilis is 50.6%. For the same molecule, the selectivity ratio came out at 32 in [9] and 33 in data set [20]. Further, the CC50 in data set [18] is 112 µM; in data set [19] it was 108 µM.
